For experiment [1], the system named is Sphaerechinus granularis. Nature of the experiment: Inhibition of sea urchin egg fertilization after 10 mins. The format is functional. The essentials: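 Sphaerechinus granularis eggs, each experiment using eggs from a single female, about 50,000 eggs/ml. Eggs were treated 10 min with compound in MeOH-H2O (20:80), diluted five-fold with filtered sea water and fertilized. Controls were handled the same way. Cleavage was checked by light microscopy in vivo at 10 min and 2 h. Values are given as LD50 (M).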

Another experiment relates to Cladosporium cucumerinum. Nature of the experiment: Antifungal activity against Cladosporium cucumerinum. The format is functional. The method in brief:
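Direct bioautography on TLC: samples spotted on TLC plates, then sprayed with a suspension of Cladosporium cucumerinum. Activity is recorded as the minimum inhibition dose in μg spotted.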

Experiment [2] has as its system Sphaerechinus granularis. Nature of the experiment: Inhibition of sea urchin egg fertilization at <10 uM after 10 mins.

The source made the active and inactive calls. The calls are words filed in the database; no cut-off is given here.

As for `CC(C)[C@@H](O)CC[C@@H](C)[C@H]1C[C@@H](O)[C@@H]2[C@]1(C)CC[C@@H]1[C@@]3(C)CC[C@H](O)[C@H](O)[C@@H]3[C@@H](O)C[C@]12O`, the LD50 in the experiment on Sphaerechinus granularis [1] stood at 1 ×10⁻⁶ M.

Regarding `CC(C)[C@@H](O)CC[C@@H](C)[C@H]1C[C@@H](O)[C@@H]2[C@]1(C)CC[C@@H]1[C@@]3(C)CC[C@H](O)C[C@@H]3[C@@H](O)C[C@]12O`, the MIC in the experiment on Cladosporium cucumerinum was 3 µg. Also, in the experiment with Sphaerechinus granularis [2], the outcome was inactive.

For `CO[C@H]1[C@H](O[C@H]2[C@H](OCC[C@@H](CC[C@@H](C)[C@H]3[C@@H](O)[C@@H](O)[C@@H]4[C@]3(C)CC[C@@H]3[C@@]5(C)CC[C@H](O)[C@H](O)[C@@H]5[C@@H](O)C[C@]34O)C(C)C)OC[C@@H](O)[C@@H]2O)OC[C@@H](O)[C@@H]1O` [HALITYLOSIDE A], the MIC with Cladosporium cucumerinum was found to be 40 µg. The same compound showed an LD50 with Sphaerechinus granularis [1] of 1 ×10⁻⁵ M.

As to `CO[C@H]1[C@H](O[C@H]2[C@H](OCC[C@@H](CC[C@@H](C)[C@H]3[C@@H](O)[C@@H](O)[C@@H]4[C@]3(C)CC[C@@H]3[C@@]5(C)CC[C@H](O)C[C@@H]5[C@@H](O)C[C@]34O)C(C)C)OC[C@@H](O)[C@@H]2O)OC[C@@H](O)[C@@H]1O` [HALITYLOSIDE B], in the experiment with Sphaerechinus granularis [1], the LD50 is 1 ×10⁻⁵ M.

The compound `CO[C@H]1[C@H](O[C@H]2[C@H](O[C@@H](CC[C@@H](C)[C@H]3C[C@@H](O)[C@@H]4[C@]3(C)CC[C@@H]3[C@@]5(C)CC[C@H](O)[C@H](O)[C@@H]5[C@@H](O)C[C@]34O)C(C)C)O[C@@H](CO)[C@@H]2O)OC[C@@H](OC)[C@@H]1O` [HALITYLOSIDE D] registered an LD50 in the experiment on Sphaerechinus granularis [1] of 1 ×10⁻⁶ M.

As to `CO[C@H]1[C@H](O[C@H]2[C@H](O[C@@H](CC[C@@H](C)[C@H]3C[C@@H](O)[C@@H]4[C@]3(C)CC[C@@H]3[C@@]5(C)CC[C@H](O)C[C@@H]5[C@@H](O)C[C@]34O)C(C)C)O[C@@H](CO)[C@@H]2O)OC[C@@H](OC)[C@@H]1O` [HALITYLOSIDE E], the MIC against Cladosporium cucumerinum worked out at 10 µg. The LD50 with Sphaerechinus granularis [1] was 1 ×10⁻⁷ M.

As for `CO[C@H]1[C@H](O[C@H]2[C@H](O[C@@H](CC[C@@H](C)[C@H]3C[C@@H](O)[C@@H]4[C@]3(C)CC[C@@H]3[C@@]5(C)CC[C@H](O)C[C@@H]5[C@H](O)C[C@]34O)C(C)C)O[C@@H](CO)[C@@H]2O)OC[C@@H](OC)[C@@H]1O` [HALITYLOSIDE F], the MIC against Cladosporium cucumerinum worked out at 5 µg. Moreover, the LD50 in the experiment on Sphaerechinus granularis [1] came out at 1 ×10⁻⁶ M.

Source of the values: ChEMBL document CHEMBL1148177, “Starfish saponins, Part 50. Steroidal glycosides from the Okinawan starfish Nardoa tuberculata” (1993).
